Rows were chosen to be rich in hits. Some 6% of all compounds tested hit in one or more screens of this group.
Jurkat viability: cytotoxicity toward Jurkat T cells, primary screen, cytotoxicity control, cell-based, Jurkat E6.1, 60K MLSMR library; AID 463, 2006; Jurkat E6.1 viability, ATP luminescence, 48 h; inhibition, % at 4 µM; 56,000 compounds, 1.2% hits;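 active means inhibition above the mean inhibition of all tested compounds plus 3 SD, cut at about 28% in these data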
HUVEC inhibit: inhibitors of HUVEC proliferation, primary screen, cell-based, 384-well; 86,000 compounds, 1.1% hits; CellTiter-Glo luminescence, 72 h; stronger effect = lower value; viability, % at 10 µM (by protocol);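 active means viability at or below 30%; inactive means viability above 30%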;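 further: 100% = median luminescence of DMSO-only cell control wells on each plate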
H69AR inhibit: proliferation blockers of H69AR lung cancer cells, primary screen, cell-based, human, 86K library | 85,000 compounds, 6% hits | H69AR lung tumor viability, ATP luminescence, 72 h; stronger effect = lower value | viability, % at 10 µM | AID 598, 2007;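 active means viability at or below 40%; inactive means viability above 40%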;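 further: multidrug resistant small cell line overexpressing MRP-1 efflux transporter; 100% = mean luminescence of untreated control wells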
PTK2B oligo ant: antagonists of Pyk2 self-association, primary screen, Q293 cells, FERM NanoBiT luminescence, HTS | Protein-tyrosine kinase 2-beta (Homo sapiens), Q14289 | stronger effect = lower value | z-score (the deposit names both 25 µM and 10 µM) | 99,000 compounds, 0.83% hits | AID 1347419, 2020;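 active means Z-score of -3 or lower, scaled per plate to the spread of control and sample wells; inactive means z-score above -3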;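 further: negative z-score means lost luminescence so less FERM oligomerization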
Target sequence (Q14289 whole entry, looked up): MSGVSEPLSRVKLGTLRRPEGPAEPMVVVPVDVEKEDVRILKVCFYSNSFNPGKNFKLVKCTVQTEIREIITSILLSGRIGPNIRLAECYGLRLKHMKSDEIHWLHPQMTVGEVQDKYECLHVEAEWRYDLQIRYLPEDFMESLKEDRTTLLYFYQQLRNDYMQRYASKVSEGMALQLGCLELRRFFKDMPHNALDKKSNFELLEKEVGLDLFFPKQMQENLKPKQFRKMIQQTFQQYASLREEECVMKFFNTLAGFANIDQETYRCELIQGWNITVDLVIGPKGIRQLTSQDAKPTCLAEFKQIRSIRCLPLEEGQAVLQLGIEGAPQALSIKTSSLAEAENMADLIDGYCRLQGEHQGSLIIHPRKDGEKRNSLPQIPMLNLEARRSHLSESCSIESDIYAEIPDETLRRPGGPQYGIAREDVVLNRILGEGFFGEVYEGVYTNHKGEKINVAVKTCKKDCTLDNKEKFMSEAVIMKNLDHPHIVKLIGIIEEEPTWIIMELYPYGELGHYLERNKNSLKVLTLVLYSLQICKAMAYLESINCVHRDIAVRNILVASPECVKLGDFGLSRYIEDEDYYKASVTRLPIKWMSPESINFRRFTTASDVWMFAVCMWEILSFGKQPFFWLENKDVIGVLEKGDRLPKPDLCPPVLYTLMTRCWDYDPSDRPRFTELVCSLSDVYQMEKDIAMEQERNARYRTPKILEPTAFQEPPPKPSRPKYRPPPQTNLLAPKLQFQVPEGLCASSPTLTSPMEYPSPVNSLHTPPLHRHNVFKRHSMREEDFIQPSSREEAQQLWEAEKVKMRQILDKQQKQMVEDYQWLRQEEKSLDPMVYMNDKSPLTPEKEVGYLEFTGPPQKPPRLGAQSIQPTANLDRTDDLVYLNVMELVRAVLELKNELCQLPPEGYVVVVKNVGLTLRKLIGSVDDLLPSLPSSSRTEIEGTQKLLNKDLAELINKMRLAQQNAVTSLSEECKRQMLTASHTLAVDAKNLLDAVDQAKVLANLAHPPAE
Lung fibro prol: antiproliferative effect on LL 47 fibroblasts – human, LL 47 cells, CellTiter-Glo luminescence, primary screen. LL 47 human lung fibroblast viability, ATP luminescence; stronger effect = lower value. viability, % at 10 µM. 85,000 compounds, 1.1% hits. AID 719, 2007;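 active means viability at or below 50% in the single dose screen; inactive means viability above 50%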;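 further: compound exposure lasted 72 h before the ATP readout; 100% = median luminescence of untreated cell-only wells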
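Benchmarks: Cell-only wells, no compound | Test system: LL 47 human lung fibroblasts, passage 12 or lower | Input: 1,150 cells/well | Measured by: CellTiter-Glo luminescence measuring cellular ATP | Medium: IMEM, 15% FBS supplement | Schedule: Overnight attachment after seeding, then 72 h compound exposure at 37 °C | Doses: Compound addition at 0.1% DMSO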
F-actin modifier: modifiers of F-actin cytoskeleton organization, primary screen, imaging, HUVEC, phalloidin staining, high-content imaging. AID 836, 2007. 91,000 compounds, 0.18% hits. HUVEC TNFa F-actin phalloidin imaging. inhibition, % at 2 µM;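 active means inhibition above the batch mean plus 3 SD and confirmed as a hit by visual image inspection, cut at about 30% in these data, passing the limit was not always enough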
* = called active by the depositor; x = no result given.

SMILES | Jurkat viability | HUVEC inhibit | H69AR inhibit | PTK2B oligo ant | Lung fibro prol | F-actin modifier
CCOC(=S)N/C(=N\S(=O)(=O)c1ccc(C)cc1)c1ccccc1 | x | x | x | -0.02 | x | -19
COc1cc(-c2c(C#N)c(N)nc(SCc3ccncc3)c2C#N)cc(OC)c1OC | -2 | 75 | 60 | -4.1* | 86 | 19
COc1ccc(S(=O)(=O)N2CCN(CC(=O)Nc3cc(OC)cc(OC)c3)CC2)cc1 | -4 | 86 | 4.9* | -0.76 | 103 | 4
COc1ccc(C(=O)N(Cc2ccco2)Cc2cc3cc(C)ccc3[nH]c2=O)cc1OC | -2 | 102 | 41 | 1.6 | 101 | -12
Cc1nc(SCC(=O)Nc2ccccc2)c2oc3ccccc3c2n1 | 6 | 47 | 12* | -0.98 | 91 | 14
CCOC(=O)c1c(NC(=O)c2nn(CC)cc2Br)c(C#N)nn1-c1ccccc1 | 8 | 81 | 40* | -1.5 | 93 | 4
O=C(Nc1sc2c(c1C(=O)NCc1cccnc1)CCCC2)c1ccco1 | 11 | 99 | 84 | -2 | 105 | -4
Cc1cccc(Cn2c(=O)n(-c3ccc(CC(=O)NCc4ccco4)cc3)c(=O)c3sccc32)c1 | x | 89 | 20* | x | 87 | -9
CC(C)(C)c1csc(NC(=O)Cn2c(=O)oc3ccccc32)n1 | 2 | 110 | 85 | -3.4* | 99 | -3
COc1ccc(/C=N\n2nnc3ccccc32)cc1 | 2 | x | x | -0.45 | x | x
CCOC(=O)N1CCN(C(=O)CSCC(=O)Nc2nc(-c3ccc(OC)cc3)cs2)CC1 | -2 | 107 | 89 | -0.08 | 102 | -9
O=C(Oc1ccc2ccccc2c1)c1ccco1 | 0 | 97 | 84 | 0.21 | 98 | x
Cc1cc(Oc2ccccc2)nc(-c2ccccc2)n1 | 1 | x | x | 0.19 | x | 15
CN=C1S/C(=C\c2cccn2-c2cccc(Br)c2)C(=O)N1C | x | 86 | 82 | x | 94 | 10
COCCCNC(=O)/C=C/c1ccc(Cl)cc1 | x | x | x | 0.81 | x | 12
CN=C1SC(CC(=O)Nc2sc3c(c2C#N)CCCC3)C(=O)N1C (centres undefined) | x | 87 | 21* | 1 | 98 | 22
Cc1cc2ncn(/N=C/c3ccc([N+](=O)[O-])o3)c2cc1C | x | x | x | 0.05 | x | 24
Cc1cc(C)n(-c2nc3c(c(=O)n(C)c(=O)n3C)n2CC(O)COc2ccccc2C)n1 (centres undefined) | x | 90 | 95 | x | 98 | -4
COC(=O)c1oc2ccc(Br)cc2c1NC(=O)c1ccccc1 | 1 | 85 | 30* | 0.82 | 81 | 6
O=C(c1ccccc1)c1nc[nH]c1C(=O)Nc1ccccc1 | -2 | 86 | 24* | -1.3 | 71 | 16
O=C(c1ccncc1)N(Cc1cc2ccccc2[nH]c1=O)C1CCCCC1 | 47* | 66 | 75 | -1 | 90 | 9
CCc1ccc(C2=CC(c3cc(Br)ccc3F)n3ncnc3N2)cc1 (centres undefined) | x | 58 | 18* | -2 | 58 | 21
COc1ccc(/C=C/C(=O)c2ccc(NC(=O)c3cccs3)cc2)cc1OC | x | x | x | -0.74 | x | 13
O=C1NCC2=C1C(c1ccc(Br)cc1)Nc1ccccc1N2 (centres undefined) | x | x | x | 0.3 | x | -42
O=C(c1ccc2c(c1)OCCO2)C1CCN(S(=O)(=O)c2ccc(F)cc2)CC1 | 12 | 64 | 82 | -2.2 | 83 | 10
SMILES | Jurkat viability | HUVEC inhibit | H69AR inhibit | PTK2B oligo ant | Lung fibro prol | F-actin modifier
CCCCNC(=O)C(Cc1ccccc1)NS(=O)(=O)c1ccc2c(c1)c(=O)n(C)c(=O)n2C (centres undefined) | x | 108 | 94 | x | 92 | 4
O=C(CN(C(=O)CCC(=O)Nc1ccccn1)c1ccc2c(c1)OCCO2)NCCc1ccccc1 | -1 | 68 | 7.0* | -0.2 | 90 | x
CCOCCCNS(=O)(=O)c1cc(Br)cc2c1N(C(=O)C1CC1)CC2 | x | 105 | 87 | 0.9 | 106 | x
CC(C)(CO)NCc1ccccc1OCC(=O)Nc1ccccc1 | 4 | 95 | 89 | 0.58 | 96 | 5
O=C(NC1CCCCC1)c1ccccc1NC(=O)C1CC1 | x | 100 | 92 | 0.43 | 100 | -10
CCC(=O)N1CCc2cc(Br)cc(S(=O)(=O)N3CCN(c4ccccn4)CC3)c21 | x | 104 | 101 | x | 99 | x
Cc1c(Cl)cccc1-n1c(SCC(=O)NCc2ccccc2Cl)nnc1-c1ccncc1 | x | 86 | 21* | -0.78 | 94 | -33
COC1CCCCC1Nc1cccc(SC)c1 (centres undefined) | -2 | 109 | 95 | 2 | 91 | x
N#C/C(C(=O)Oc1ccccc1)=C1/Nc2ccccc2-c2ccccc21 | x | 57 | 66 | -0.02 | 81 | -12
CCc1nc2ccccc2c(C(=O)OCC(=O)Nc2ccc(S(=O)(=O)N3CCOCC3)cc2)c1C | 7 | 77 | 28* | -4.4* | 90 | x
CCOC(=O)c1sc(NC(=O)CSc2nnnn2-c2ccc(C)c(C)c2)nc1C | -2 | 18* | 82 | 0.29 | 97 | -5
CSc1ccc(C2C(C#N)=C(N)Oc3cc4c(cc32)OCO4)cc1 (centres undefined) | -3 | 59 | 18* | -0.46 | 63 | 9
CCc1nnc(NC(=O)c2ccc(S(=O)(=O)N(CC)Cc3ccccc3)cc2)o1 | 98* | 70 | 21* | -1.4 | 69 | 33
CCOC(=O)N1CCN(C(=O)c2ccc(NS(C)(=O)=O)cc2)CC1 | -4 | 98 | 97 | 1.2 | 104 | -8
CCOC(=O)/C=C(\C)Sc1cc(=O)oc2ccccc12 | 14 | 49 | 13* | -1.2 | 86 | x
COC(=O)N/N=C/c1cc(Cl)cc(Cl)c1OCc1ccc(F)cc1 | x | x | x | -0.99 | x | x
CC1CN(S(=O)(=O)c2ccc(C(=O)Nc3nnc(-c4ccc5c(c4)CCCC5)o3)cc2)CC(C)O1 (centres undefined) | -6 | 7.0* | 17* | x | 39* | -10
O=C(CSc1nnc(-c2c[nH]c3ccccc23)o1)N(Cc1ccccc1)c1ccc(F)cc1 | -8 | 82 | 56 | -3.3* | 108 | -18
CC(Oc1ccc(F)cc1)C(=O)Nc1sc2c(c1C(=O)NCc1cccnc1)CCCC2 (centres undefined) | x | x | x | -3.1* | x | -14
COc1cccc(-c2nc(CS(=O)(=O)CC(=O)NCCC(C)C)c(C)o2)c1 | 0 | x | x | x | x | -2
Cc1nc(N(C)Cc2ccccc2)c2nnn(Cc3ccccc3)c2n1 | x | 122 | 95 | -1.7 | 82 | -1
N#Cc1c(NC(=O)c2cccnc2)sc2c1CCC2 | x | 54 | 21* | 0.01 | 75 | -34
CC(C)CC(C(=O)NCC1CCCO1)N(C(=O)Cn1nnc(-c2ccc(F)cc2)n1)c1ccccc1F (centres undefined) | x | x | x | -0.69 | x | -32

Bioassay records from PubChem BioAssay.
